Laboratory results as given in ChEMBL document CHEMBL1131301, “Tyrosine kinase inhibitors. 14. Structure-activity relationships for methylamino-substituted derivatives of 4-[(3-bromophenyl)amino]-6-(methylamino)-pyrido[3,4-d]pyrimidine (PD 158780), a potent and specific inhibitor of the tyrosine kinase activity of receptors for the EGF family of growth factors” (J Med Chem, 1998).
pIC50: −log10 of the molar value. In brackets after ≈: the same amount, converted by molar mass.

Tests used:
[1] = Inhibition of Platelet-derived growth factor receptor (PDGFR)
A-431 [2] = assay: Weight change in A431 tumor bearing mice at 25 mg/kg ip dose, days 7-21 administration; type: functional; conditions: route intraperitoneal
Insulin receptor = Insulin receptor (Homo sapiens, UniProt P06213); assay: Inhibition of insulin receptor(IR)
Insulin receptor, sequence (P06213 28-758 limits assumed): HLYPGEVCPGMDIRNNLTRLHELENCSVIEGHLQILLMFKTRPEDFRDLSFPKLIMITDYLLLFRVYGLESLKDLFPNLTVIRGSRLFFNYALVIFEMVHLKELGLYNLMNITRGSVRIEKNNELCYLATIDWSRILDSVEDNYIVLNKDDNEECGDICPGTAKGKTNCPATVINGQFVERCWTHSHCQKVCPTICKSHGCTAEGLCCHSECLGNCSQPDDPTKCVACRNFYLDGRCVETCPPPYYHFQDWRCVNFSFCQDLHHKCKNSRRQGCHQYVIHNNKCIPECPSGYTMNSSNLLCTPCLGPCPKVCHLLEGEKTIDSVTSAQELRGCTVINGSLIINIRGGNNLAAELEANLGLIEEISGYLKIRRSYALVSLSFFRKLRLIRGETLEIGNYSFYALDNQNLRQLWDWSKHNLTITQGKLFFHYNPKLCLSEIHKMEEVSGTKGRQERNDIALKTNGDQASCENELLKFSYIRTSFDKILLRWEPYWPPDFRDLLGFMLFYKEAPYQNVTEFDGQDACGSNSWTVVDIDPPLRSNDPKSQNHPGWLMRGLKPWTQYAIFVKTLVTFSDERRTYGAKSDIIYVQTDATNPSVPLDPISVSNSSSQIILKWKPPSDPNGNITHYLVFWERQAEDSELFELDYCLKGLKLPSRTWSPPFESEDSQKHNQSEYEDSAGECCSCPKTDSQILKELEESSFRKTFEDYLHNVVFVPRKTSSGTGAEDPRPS
Insulin receptor, sequence (P06213 763-1382 limits assumed): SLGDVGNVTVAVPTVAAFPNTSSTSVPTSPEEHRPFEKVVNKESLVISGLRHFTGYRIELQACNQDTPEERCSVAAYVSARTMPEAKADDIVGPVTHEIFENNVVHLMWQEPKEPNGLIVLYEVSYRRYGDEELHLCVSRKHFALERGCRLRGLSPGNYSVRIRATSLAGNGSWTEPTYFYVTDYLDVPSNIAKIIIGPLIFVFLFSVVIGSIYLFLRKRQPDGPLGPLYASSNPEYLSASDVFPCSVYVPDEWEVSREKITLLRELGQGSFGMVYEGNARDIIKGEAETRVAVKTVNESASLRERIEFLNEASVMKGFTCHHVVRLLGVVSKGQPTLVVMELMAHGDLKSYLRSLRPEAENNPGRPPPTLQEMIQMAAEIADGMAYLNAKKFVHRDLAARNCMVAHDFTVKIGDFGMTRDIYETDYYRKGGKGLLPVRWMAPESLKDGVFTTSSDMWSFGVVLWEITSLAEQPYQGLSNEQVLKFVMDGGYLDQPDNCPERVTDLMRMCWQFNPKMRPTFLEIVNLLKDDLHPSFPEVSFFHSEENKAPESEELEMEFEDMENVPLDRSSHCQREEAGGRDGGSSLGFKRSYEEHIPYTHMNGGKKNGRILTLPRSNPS

Mus musculus [3] = assay: Weight change of EGFR tumor bearing mice at 25 mg/kg ip dose, days 1-15 administration; conditions: route intraperitoneal
[4] = target: T1, Epidermal growth factor receptor (Homo sapiens, UniProt P00533); assay: (§1) Inhibition of tyrosine/glutamic acid copolymer phosphorylation by epidermal growth factor receptor prepared of human A431
T1 sequence (P00533 whole entry, the tested form may be a part): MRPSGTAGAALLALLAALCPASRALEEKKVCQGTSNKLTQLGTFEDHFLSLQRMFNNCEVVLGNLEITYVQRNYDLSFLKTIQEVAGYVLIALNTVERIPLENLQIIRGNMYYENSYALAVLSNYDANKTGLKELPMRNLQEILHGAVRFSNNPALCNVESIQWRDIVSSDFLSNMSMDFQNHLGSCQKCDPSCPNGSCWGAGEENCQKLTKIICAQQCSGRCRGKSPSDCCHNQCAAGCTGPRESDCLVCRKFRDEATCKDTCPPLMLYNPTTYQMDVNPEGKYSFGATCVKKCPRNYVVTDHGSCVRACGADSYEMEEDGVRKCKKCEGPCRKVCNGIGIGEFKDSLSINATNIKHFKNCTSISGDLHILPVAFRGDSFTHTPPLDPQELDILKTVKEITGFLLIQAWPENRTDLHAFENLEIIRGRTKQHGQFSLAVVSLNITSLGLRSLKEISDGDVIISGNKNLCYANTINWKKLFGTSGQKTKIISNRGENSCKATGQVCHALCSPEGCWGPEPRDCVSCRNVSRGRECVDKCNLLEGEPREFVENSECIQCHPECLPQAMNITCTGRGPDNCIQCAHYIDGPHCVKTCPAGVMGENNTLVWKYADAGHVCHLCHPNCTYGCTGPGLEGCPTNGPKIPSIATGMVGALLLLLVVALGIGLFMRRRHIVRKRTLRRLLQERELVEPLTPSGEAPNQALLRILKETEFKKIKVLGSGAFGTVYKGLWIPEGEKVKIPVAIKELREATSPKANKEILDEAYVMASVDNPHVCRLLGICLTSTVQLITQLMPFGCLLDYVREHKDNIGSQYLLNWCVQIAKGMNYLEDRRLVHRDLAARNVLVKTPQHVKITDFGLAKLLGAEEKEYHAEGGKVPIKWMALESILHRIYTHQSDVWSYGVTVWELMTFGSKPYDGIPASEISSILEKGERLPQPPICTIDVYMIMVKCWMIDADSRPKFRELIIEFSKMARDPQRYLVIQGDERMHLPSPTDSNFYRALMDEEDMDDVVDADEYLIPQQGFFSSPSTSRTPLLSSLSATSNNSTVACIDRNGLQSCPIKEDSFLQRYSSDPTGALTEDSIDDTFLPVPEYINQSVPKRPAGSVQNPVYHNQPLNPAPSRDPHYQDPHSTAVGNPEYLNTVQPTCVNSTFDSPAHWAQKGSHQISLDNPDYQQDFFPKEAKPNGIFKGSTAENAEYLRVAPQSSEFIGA

Mus musculus [5] = assay: Difference in days for treated (T) and control (C) EGFR tumor fragments to reach 750 mg in mice at 25 mg/kg ip dose, administration days 1-15; type: functional; conditions: route intraperitoneal
[6] = target: Receptor tyrosine-protein kinase erbB-2 (Homo sapiens, UniProt P04626); assay: Inhibition of heregulin-dependent autophosphorylation of ErbB2 receptor in MDA-MB-453 cells; type: functional, cell-based
Receptor tyrosine-protein kinase erbB-2, sequence (P04626 whole entry): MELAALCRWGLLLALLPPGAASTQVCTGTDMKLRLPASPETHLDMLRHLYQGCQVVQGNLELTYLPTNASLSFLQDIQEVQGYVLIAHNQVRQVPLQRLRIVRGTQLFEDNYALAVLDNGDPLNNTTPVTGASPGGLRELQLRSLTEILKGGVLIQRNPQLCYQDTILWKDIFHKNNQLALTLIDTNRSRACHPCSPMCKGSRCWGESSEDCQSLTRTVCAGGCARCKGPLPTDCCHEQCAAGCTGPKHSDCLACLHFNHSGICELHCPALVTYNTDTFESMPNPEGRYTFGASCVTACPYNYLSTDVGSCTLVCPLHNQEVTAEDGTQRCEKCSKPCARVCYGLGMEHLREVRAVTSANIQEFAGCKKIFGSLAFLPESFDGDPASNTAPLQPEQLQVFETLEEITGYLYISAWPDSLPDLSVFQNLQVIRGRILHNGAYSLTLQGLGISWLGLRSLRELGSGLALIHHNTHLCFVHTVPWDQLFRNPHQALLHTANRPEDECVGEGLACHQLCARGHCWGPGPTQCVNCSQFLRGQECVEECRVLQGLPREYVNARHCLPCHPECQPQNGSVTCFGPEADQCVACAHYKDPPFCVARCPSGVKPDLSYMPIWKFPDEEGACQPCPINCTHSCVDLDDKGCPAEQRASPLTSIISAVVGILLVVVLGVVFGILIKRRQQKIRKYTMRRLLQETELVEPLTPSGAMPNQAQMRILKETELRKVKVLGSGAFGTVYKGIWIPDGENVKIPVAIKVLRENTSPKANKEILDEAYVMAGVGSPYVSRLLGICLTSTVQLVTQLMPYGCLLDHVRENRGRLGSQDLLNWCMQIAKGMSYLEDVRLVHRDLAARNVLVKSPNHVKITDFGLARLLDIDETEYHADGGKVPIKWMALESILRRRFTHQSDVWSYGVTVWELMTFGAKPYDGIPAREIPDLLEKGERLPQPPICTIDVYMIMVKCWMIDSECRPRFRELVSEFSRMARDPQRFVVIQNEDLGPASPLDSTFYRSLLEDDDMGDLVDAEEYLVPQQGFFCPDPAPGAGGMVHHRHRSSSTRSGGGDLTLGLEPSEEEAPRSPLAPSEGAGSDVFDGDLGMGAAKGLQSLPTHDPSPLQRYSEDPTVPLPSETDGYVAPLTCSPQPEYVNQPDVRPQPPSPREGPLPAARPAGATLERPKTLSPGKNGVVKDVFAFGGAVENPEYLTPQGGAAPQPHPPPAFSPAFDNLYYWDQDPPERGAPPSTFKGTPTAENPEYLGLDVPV

A-431 [7] = assay: Net reduction in A431 tumor burden between the first and last treatments in mice at 25 mg/kg ip dose, days 7-21 administration; type: functional; conditions: route intraperitoneal
Procedure, shortened: (§2)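 NCr nu/nu nude mice (18-22 g) were randomized and implanted sc with A431 epidermoid, human-EGFR-transfected NIH 3T3 fibroblast, or MCF-7 breast tumor fragments in the right axilla on day 0. Dosing was ip or oral, by average cage weight, with 6 mice per dose group. Log net cell kill is the net reduction in tumor burden between the first and last treatments.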

[8] = target: T1, Epidermal growth factor receptor; assay: Inhibition of autophosphorylation of epidermal growth factor receptor in A431 cells in culture
Mus musculus [9] = assay: Weight change of EGFR tumor bearing mice at 200 mg/kg peroral dose, days 1-15 administration; type: functional, organism-based; design: dose 200 mg/kg
[10] = target: Proto-oncogene tyrosine-protein kinase Src (Homo sapiens, UniProt P12931); assay: Inhibition of c-Src tyrosine kinase
Proto-oncogene tyrosine-protein kinase Src, sequence (P12931 2-536 limits assumed): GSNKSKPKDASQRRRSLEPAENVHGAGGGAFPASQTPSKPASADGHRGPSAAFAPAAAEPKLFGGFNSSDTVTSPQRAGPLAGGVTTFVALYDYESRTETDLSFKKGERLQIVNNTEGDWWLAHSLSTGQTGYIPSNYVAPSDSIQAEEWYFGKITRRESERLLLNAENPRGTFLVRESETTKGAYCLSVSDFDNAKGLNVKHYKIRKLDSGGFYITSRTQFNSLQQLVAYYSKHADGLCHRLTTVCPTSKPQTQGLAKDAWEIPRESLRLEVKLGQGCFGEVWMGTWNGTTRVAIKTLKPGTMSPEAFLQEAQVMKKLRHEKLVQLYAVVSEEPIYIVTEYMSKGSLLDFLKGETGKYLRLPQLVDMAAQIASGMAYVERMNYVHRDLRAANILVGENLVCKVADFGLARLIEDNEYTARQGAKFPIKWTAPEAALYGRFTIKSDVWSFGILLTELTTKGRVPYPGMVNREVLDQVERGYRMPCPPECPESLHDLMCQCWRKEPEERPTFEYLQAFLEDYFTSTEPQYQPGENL

Mus musculus [11] = assay: Ratio of treated and control EGFR median tumor mass*100% in mice at 25 mg/kg ip dose, days 1-15 administration; type: functional; conditions: route intraperitoneal
Procedure, shortened: (§3)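 Nude mice (NCr nu/nu, 18-22 g) were randomized and implanted sc with tumor fragments in the right axilla on day 0. Tumor lines were A431 epidermoid, NIH 3T3 fibroblasts transfected with human EGFR, and MCF-7 breast. Dosing was ip or oral, by average cage weight, with 6 mice/dose group. Vehicle was 6% dimethylacetamide/94% 50 mM sodium lactate pH 4.0 (suspension), or isethionate salt in water.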

A-431 [12] = assay: Ratio of treated and control A431 median tumor mass*100% in mice at 25 mg/kg peroral dose, days 7-21 administration; type: functional; conditions: route intraperitoneal, in the assay text read “intraperitoneal” for “peroral”; procedure, shortened: as §3
Mus musculus [13] = assay: Ratio of treated and control EGFR median tumor mass*100% in mice at 200 mg/kg peroral dose, days 1-15 administration; type: functional; conditions: route oral; procedure, shortened: as §3
Mus musculus [14] = assay: Difference in days for treated (T) and control (C) EGFR tumor fragments to reach 750 mg in mice at 200 mg/kg peroral dose, administration days 1-15; type: functional; conditions: route oral
[15] = target: Fibroblast growth factor receptor (Homo sapiens, UniProt P22607+P11362+P22455+P21802); assay: Inhibition of fibroblast growth factor receptor(FGFR); type: protein assay
[16] = target: T1, Epidermal growth factor receptor; assay: Inhibition of EGF-dependent autophosphorylation of EGF-R in A431 cells
A-431 [17] = assay: Difference in days for treated (T) and control (C) A431 tumor fragments to reach 750 mg in mice at 25 mg/kg intraperitoneal dose, administration days 7-21
[18] = target: T1, Epidermal growth factor receptor; assay: as §1; remark: listed apart in the source
Mus musculus [19] = assay: Net reduction in EGFR tumor burden between the first and last treatments in mice at 25 mg/kg ip dose, days 1-15 administration; type: functional; conditions: route intraperitoneal; procedure, shortened: as §2
Mus musculus [20] = assay: Net reduction in EGFR tumor burden between the first and last treatments in mice at 200 mg/kg peroral dose, days 1-15 administration; type: functional; conditions: route oral; procedure, shortened: as §2
[21] = Aqueous solubility ([…] degree C); type: physicochemical
A-431 [22] = assay: Net reduction in A431 tumor burden between the first and last treatments in mice at 25 mg/kg ip dose, administration days 13-26; type: functional; conditions: route intraperitoneal; procedure, shortened: as §2
Mus musculus [23] = assay: Ratio of treated and control EGFR median tumor mass*100% in mice at 400 mg/kg peroral dose, days 1-15 administration; type: functional; conditions: route oral; procedure, shortened: as §3
Mus musculus [24] = assay: Weight change of EGFR tumor bearing mice at 25 mg/kg ip dose, days 1-15 administration; type: functional; conditions: route intraperitoneal
Mus musculus [25] = assay: Weight change of EGFR tumor bearing mice at 400 mg/kg peroral dose, days 1-15 administration; type: functional; conditions: route oral
Mus musculus [26] = assay: Net reduction in EGFR tumor burden between the first and last treatments in mice at 400 mg/kg peroral dose, days 1-15 administration; type: functional; conditions: route oral; procedure, shortened: as §2
A-431 [27] = assay: Difference in days for treated (T) and control (C) A431 tumor fragments to reach 750 mg in mice at 12 mg/kg peroral dose, administration days 7-21; type: functional; conditions: route intraperitoneal, in the assay text read “intraperitoneal” for “peroral”; procedure, shortened: as §3
Mus musculus [28] = assay: Difference in days for treated (T) and control (C) EGFR tumor fragments to reach 750 mg in mice at 400 mg/kg peroral dose, administration days 1-15; type: functional; conditions: route oral
A-431 [29] = assay: WWeight change in A431 tumor bearing mice at 25 mg/kg ip dose, days 13-26 administration; type: functional; conditions: route intraperitoneal
A-431 [30] = assay: Ratio of treated and control A431 median tumor mass*100% in mice at 25 mg/kg peroral dose, days 13-26 administration; type: functional, Mus musculus; conditions: route intraperitoneal, in the assay text read “intraperitoneal” for “peroral”; procedure, shortened: as §3
A-431 [31] = assay: Ratio of treated and control A431 median tumor mass*100% in mice at 12 mg/kg peroral dose, days 7-21 administration; type: functional; conditions: route intraperitoneal, in the assay text read “intraperitoneal” for “peroral”; procedure, shortened: as §3
SK-OV-3 [32] = assay: Weight change in SKOV-3 tumor bearing mice at 25 mg/kg ip dose, days 10-14,17-21,24-28 administration; type: functional; conditions: route intraperitoneal
[33] = target: T1, Epidermal growth factor receptor; assay: Inhibit of phosphorylation of a tyrosine/glutamic acid copolymer by epidermal growth factor receptor prepared from human A431 carcinoma cell vesicles by immunoaffinity chromatography.
A-431 [34] = assay: Weight change in A431 tumor bearing mice at 12 mg/kg ip dose, days 7-21 administration; type: functional; conditions: route intraperitoneal
SK-OV-3 [35] = assay: Ratio of treated and control SKOV-3 median tumor mass*100% in mice at 25 mg/kg ip dose, days 10-14,17-21,24-28 administration; type: functional; conditions: route intraperitoneal
MCF7 [36] = assay: Difference in days for treated (T) and control (C) MCF-7 tumor fragments to reach 750 mg in mice at 25 mg/kg ip dose, administration days 1-15; type: functional; conditions: route intraperitoneal
SK-OV-3 [37] = assay: Difference in days for treated (T) and control (C) SKOV-3 tumor fragments to reach 750 mg in mice at 25 mg/kg ip dose, administration days 10-14,17-21,24-28; type: functional; conditions: route intraperitoneal
MCF7 [38] = assay: Net reduction in MCF-7 tumor burden between the first and last treatments in mice at 25 mg/kg ip dose, days 1-15 administration; type: functional; conditions: route intraperitoneal; procedure, shortened: as §2
MCF7 [39] = assay: Weight change in MCF-7 tumor bearing mice at 25 mg/kg ip dose, days 1-15 administration; type: functional
MCF7 [40] = assay: Ratio of treated and control MCF-7 median tumor mass*100% in mice at 25 mg/kg ip dose, days 1-15 administration; type: functional; conditions: route intraperitoneal; procedure, shortened: as §3
A-431 [41] = assay: Difference in days for treated (T) and control (C) A431 tumor fragments to reach 750 mg in mice at 25 mg/kg peroral dose, administration days 7-21; type: functional; conditions: route oral
A-431 [42] = assay: Net reduction in A431 tumor burden between the first and last treatments in mice at 12 mg/kg ip dose, days 7-21 administration; type: functional; conditions: route intraperitoneal; procedure, shortened: as §2

CN(C)CCNc1cc2c(Nc3cccc(Br)c3)ncnc2cn1
pIC50 [1]: < 4.30 | Weight change (A-431 [2]): -1.4 g | pIC50 (Insulin receptor): < 4.30 | Weight change (Mus musculus [3]): -1.1 g | pIC50 [4]: 8.96 | T-C (Mus musculus [5]): 3.3 days | pIC50 [6]: 6.42 | Net cell kill (A-431 [7]): -0.5 log10 | pIC50 [8]: 7.37 | Weight change (Mus musculus [9]): Weight gain | pIC50 [10]: < 4.30 | T/C (Mus musculus [11]): 43% | T/C (A-431 [12]): 66% | T/C (Mus musculus [13]): 47% | T-C (Mus musculus [14]): 1.1 days | IC50 [15]: > 50 µM | pIC50 [16]: 7.37 | T-C (A-431 [17]): 4.7 days | pIC50 [18]: 8.96 | Net cell kill (Mus musculus [19]): -1 log10 | Net cell kill (Mus musculus [20]): -1.3 log10 | S ([21]; buffer): > 48 mM

Brc1cccc(Nc2ncnc3cnc(NCCN4CCOCC4)cc23)c1
Net cell kill (A-431 [22]): -0.3 log10 | pIC50 [1]: < 4.30 | T/C (Mus musculus [23]): 15% | Weight change (Mus musculus [24]): -1.3 g | Weight change (Mus musculus [25]): -2 g | Net cell kill (Mus musculus [26]): -1.1 log10 | T-C (A-431 [27]): 1.9 days | pIC50 (Insulin receptor): < 4.30 | T-C (Mus musculus [28]): 2.8 days | Weight change (A-431 [29]): -1.1 g | T-C (Mus musculus [5]): 1.2 days | T/C (A-431 [30]): 98% | pIC50 [6]: 6.66 | T/C (A-431 [31]): 93% | Weight change (SK-OV-3 [32]): -2.1 g | pIC50 [33]: 9.19 | pIC50 [8]: 8.10 | Weight change (A-431 [34]): -0.2 g | T/C (SK-OV-3 [35]): 100% | pIC50 [10]: < 4.30 | T/C (Mus musculus [11]): 77% | T-C (MCF7 [36]): 11.7 days | T-C (SK-OV-3 [37]): 0 days | Net cell kill (MCF7 [38]): -0.1 log10 | IC50 [15]: > 50 µM | pIC50 [16]: 8.10 | pIC50 [18]: 9.15 | Weight change (MCF7 [39]): Weight gain | T/C (MCF7 [40]): 34% | Net cell kill (Mus musculus [19]): -1.2 log10 | solubility ([21]; water, read-out: S): 10 mM (≈ 4290 µg/mL) | T-C (A-431 [41]): 2.1 days | Net cell kill (A-431 [42]): -0.7 log10
